Results published in ChEMBL document CHEMBL3259528, “Exploring 5-nitrofuran derivatives against nosocomial pathogens: synthesis, antimicrobial activity and chemometric analysis” (2014).
≈ marks a conversion by molar mass, not a printed value. Calls of active or inactive are those of the source. The rule behind the calls is not given here.

Legend:
Staphylococcus aureus [1] = assay: Antimicrobial activity against Staphylococcus aureus ATCC 29213 after 24 to 48 hrs by two-fold broth microdilution method; assay type: functional
Escherichia coli [2] = assay: Antimicrobial activity against Escherichia coli ATCC 25922 after 24 to 48 hrs by two-fold broth microdilution method; assay type: functional
Klebsiella pneumoniae = assay: Antimicrobial activity against Klebsiella pneumoniae ATCC 700603 at 128 uM after 24 to 48 hrs by two-fold broth microdilution method; assay type: functional, organism-based
Procedure, shortened: (§1)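 Antibacterial microdilution in CAMH, inoculum 0.5 McFarland diluted in saline/CAMH, 35 °C for 18 h, with further reads at 24 and 48 h. Activity is scored at the maximum tested concentration, 128 µM. Triplicate.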

Enterobacter cloacae [3] = assay: Antimicrobial activity against Enterobacter cloacae ATCC 23355 at 128 uM after 24 to 48 hrs by two-fold broth microdilution method; assay type: functional, organism-based; procedure, shortened: as §1
Serratia marcescens [4] = assay: Antimicrobial activity against Serratia marcescens ATCC 14576 at 128 uM after 24 to 48 hrs by two-fold broth microdilution method; assay type: functional, organism-based; procedure, shortened: as §1
Candida albicans [5] = assay: Antimicrobial activity against Candida albicans ATCC 537Y at 64 uM after 48 hrs by two-fold broth microdilution method; assay type: functional, organism-based
Procedure, shortened: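 Single top concentration of the antifungal microdilution: RPMI 1640, inoculum 0.5 McFarland diluted in saline/RPMI, 35 °C for 48 h. Activity is judged at the highest tested level, 64 µM. Run in triplicate.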

Staphylococcus aureus [6] = assay: Antimicrobial activity against multidrug-resistant Staphylococcus aureus VISA3 […] by two-fold broth microdilution method; assay type: functional
Staphylococcus aureus [7] = assay: Antimicrobial activity against Staphylococcus aureus ATCC 29213 after 18 hrs by modified broth microdilution method; assay type: functional
Procedure, shortened: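 PGI90, the concentration giving 90% growth inhibition, fitted with an exponential growth curve from at least seven concentrations of the MIC assay. Inhibition % = [(Ac − Ap)/Ac] × 100 from A620 of drug-free control versus drug-treated culture. Checked by a modified broth microdilution (Phase 2).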

Enterococcus faecalis [8] = assay: Antimicrobial activity against Enterococcus faecalis ATCC 29212 at 128 uM after 24 to 48 hrs by two-fold broth microdilution method; assay type: functional, organism-based; procedure, shortened: as §1
Escherichia coli [9] = assay: Antimicrobial activity against Escherichia coli ATCC 25922 at 128 uM after 24 to 48 hrs by two-fold broth microdilution method; assay type: functional, organism-based; procedure, shortened: as §1
Enterococcus faecalis [10] = assay: Antimicrobial activity against Enterococcus faecalis ATCC 29212 after 24 to 48 hrs by two-fold broth microdilution method; assay type: functional
Serratia marcescens [11] = assay: Antimicrobial activity against Serratia marcescens ATCC 14576 after 24 to 48 hrs by two-fold broth microdilution method; assay type: functional
Candida albicans [12] = assay: Antimicrobial activity against Candida albicans ATCC 537Y after 48 hrs by two-fold broth microdilution method; assay type: functional
Procedure, shortened: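 Two-fold serial dilutions in RPMI 1640 per CLSI M27-A2. Stocks in DMSO/RPMI 1:20 v/v. Test range 1.0–64 µM. Inoculum set to 0.5 McFarland, then diluted in saline and RPMI 1640. Plates held at 35 °C for 48 h. MIC is the lowest concentration giving prominent growth reduction. Run in triplicate.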

Enterobacter cloacae [13] = assay: Antimicrobial activity against Enterobacter cloacae ATCC 23355 after 24 to 48 hrs by two-fold broth microdilution method; assay type: functional

| SMILES | MIC (Staphylococcus aureus [1]) [µM] | MIC90 (Staphylococcus aureus [1]) [µM] | MIC (Escherichia coli [2]) [µM] | MIC90 (Escherichia coli [2]) [µM] | log(1/MIC>90) (Staphylococcus aureus [7]) | MIC (Enterococcus faecalis [10]) [µM] | MIC90 (Enterococcus faecalis [10]) [µM] | MIC (Serratia marcescens [11]) [µM] | MIC90 (Serratia marcescens [11]) [µM] | MIC (Candida albicans [12]) [µM] | MIC90 (Candida albicans [12]) [µM] | MIC (Enterobacter cloacae [13]) [µM] | MIC90 (Enterobacter cloacae [13]) [µM] | Activity (Klebsiella pneumoniae) | Activity (Enterobacter cloacae [3]) | Activity (Serratia marcescens [4]) | Activity (Candida albicans [5]) | MIC (Staphylococcus aureus [6]) [µM] | Activity (Enterococcus faecalis [8]) | Activity (Escherichia coli [9]) |
| --- | --- | --- | --- | --- | --- | --- | --- | --- | --- | --- | --- | --- | --- | --- | --- | --- | --- | --- | --- | --- |
| CC(=O)N1N=C(c2ccc(Cl)cc2)OC1c1ccc([N+](=O)[O-])o1 (stereo not given) | 4 (≈ 1.34 µg/mL) | 5.45 (≈ 1.83 µg/mL) | 64 (≈ 21.5 µg/mL) | 88.7 (≈ 29.8 µg/mL) | 5.26 |  |  |  |  |  |  |  |  | inactive | inactive | inactive | inactive | 4 (≈ 1.34 µg/mL) |  |  |
| O=C(N/N=C/c1ccc([N+](=O)[O-])o1)c1ccc([N+](=O)[O-])cc1 | 2 (≈ 0.608 µg/mL) | 3 (≈ 0.913 µg/mL) |  |  | 5.48 |  |  |  |  |  |  |  |  | inactive | inactive | inactive | inactive | 4 (≈ 1.22 µg/mL) | inactive | inactive |
| O=C(N[C@H](CO)[C@H](O)c1ccc([N+](=O)[O-])cc1)C(Cl)Cl [CHLORAMPHENICOL] | 4 (≈ 1.29 µg/mL) |  | 4 (≈ 1.29 µg/mL) |  |  | 8 (≈ 2.59 µg/mL) |  | 8 (≈ 2.59 µg/mL) |  |  |  | 4 (≈ 1.29 µg/mL) |  | inactive |  |  |  |  |  |  |
| CN[C@H](CC(C)C)C(=O)N[C@H]1C(=O)N[C@@H](CC(N)=O)C(=O)N[C@H]2C(=O)N[C@H]3C(=O)N[C@H](C(=O)N[C@H](C(=O)O)c4cc(O)cc(O)c4-c4cc3ccc4O)[C@H](O)c3ccc(c(Cl)c3)Oc3cc2cc(c3O[C@@H]2O[C@H](CO)[C@@H](O)[C@H](O)[C@H]2O[C@H]2C[C@](C)(N)[C@H](O)[C@H](C)O2)Oc2ccc(cc2Cl)[C@H]1O [VANCOMYCIN] | < 20 |  |  |  |  |  |  |  |  |  |  |  |  |  |  |  |  | 2 (≈ 2.9 µg/mL) |  |  |
| CC1(C)S[C@@H]2[C@H](NC(=O)[C@H](N)c3ccccc3)C(=O)N2[C@H]1C(=O)O [AMPICILLIN] | < 20 |  | < 20 |  |  | < 20 |  |  |  |  |  | 8 (≈ 2.8 µg/mL) |  | inactive |  | inactive |  |  |  |  |
| CC(=O)N1N=C(c2ccc(Br)cc2)OC1c1ccc([N+](=O)[O-])o1 (stereo not given) | 4 (≈ 1.52 µg/mL) | 5.13 (≈ 1.95 µg/mL) |  |  | 5.29 |  |  |  |  |  |  |  |  | inactive | inactive | inactive | inactive | 8 (≈ 3.04 µg/mL) |  | inactive |

Further lines, with some results ahead:

| MIC (Staphylococcus aureus [1]) [µM] | MIC90 (Staphylococcus aureus [1]) [µM] | MIC (Escherichia coli [2]) [µM] | MIC90 (Escherichia coli [2]) [µM] | log(1/MIC>90) (Staphylococcus aureus [7]) | MIC (Enterococcus faecalis [10]) [µM] | MIC90 (Enterococcus faecalis [10]) [µM] | MIC (Serratia marcescens [11]) [µM] | MIC90 (Serratia marcescens [11]) [µM] | MIC (Candida albicans [12]) [µM] | MIC90 (Candida albicans [12]) [µM] | MIC (Enterobacter cloacae [13]) [µM] | MIC90 (Enterobacter cloacae [13]) [µM] | SMILES | Activity (Klebsiella pneumoniae) | Activity (Enterobacter cloacae [3]) | Activity (Serratia marcescens [4]) | Activity (Candida albicans [5]) | MIC (Staphylococcus aureus [6]) [µM] | Activity (Enterococcus faecalis [8]) | Activity (Escherichia coli [9]) |
| --- | --- | --- | --- | --- | --- | --- | --- | --- | --- | --- | --- | --- | --- | --- | --- | --- | --- | --- | --- | --- |
| 4 (≈ 1.48 µg/mL) | 6.12 (≈ 2.27 µg/mL) | 64 (≈ 23.7 µg/mL) | 86.1 (≈ 31.9 µg/mL) | 5.21 | 32 (≈ 11.8 µg/mL) | 31.7 (≈ 11.7 µg/mL) | 64 (≈ 23.7 µg/mL) | 85.7 (≈ 31.7 µg/mL) | 32 (≈ 11.8 µg/mL) | 42.2 (≈ 15.6 µg/mL) |  |  | CC(=O)N1N=C(c2ccc(Cl)cc2Cl)OC1c1ccc([N+](=O)[O-])o1 (stereo not given) | inactive | inactive |  |  |  |  |  |
| 4 (≈ 1.21 µg/mL) | 7.7 (≈ 2.33 µg/mL) | 32 (≈ 9.67 µg/mL) | 55 (≈ 16.6 µg/mL) | 5.11 |  |  |  |  |  |  |  |  | CN(C)c1ccc(C(=O)N/N=C/c2ccc([N+](=O)[O-])o2)cc1 | inactive | inactive | inactive | inactive |  | inactive |  |
| 2 (≈ 0.548 µg/mL) | 4.77 (≈ 1.31 µg/mL) | 8 (≈ 2.19 µg/mL) | 15.9 (≈ 4.36 µg/mL) | 5.32 | 4 (≈ 1.1 µg/mL) | 5.63 (≈ 1.54 µg/mL) |  |  |  |  | 4 (≈ 1.1 µg/mL) | 6.8 (≈ 1.86 µg/mL) | Nc1ccc(C(=O)N/N=C/c2ccc([N+](=O)[O-])o2)cc1 | inactive |  | inactive | inactive |  |  |  |
| 4 (≈ 1.39 µg/mL) | 5.78 (≈ 2 µg/mL) | 32 (≈ 11.1 µg/mL) | 54.6 (≈ 18.9 µg/mL) | 5.14 | 32 (≈ 11.1 µg/mL) | 57.3 (≈ 19.8 µg/mL) | 64 (≈ 22.2 µg/mL) | 90.5 (≈ 31.3 µg/mL) | 32 (≈ 11.1 µg/mL) | 44.6 (≈ 15.4 µg/mL) |  |  | CC(=O)N1N=C(c2ccc([N+](=O)[O-])cc2)OC1c1ccc([N+](=O)[O-])o1 (stereo not given) | inactive | inactive |  |  |  |  |  |
| 2 (≈ 0.676 µg/mL) | 4.5 (≈ 1.52 µg/mL) |  |  | 5.35 |  |  |  |  |  |  |  |  | O=C(N/N=C/c1ccc([N+](=O)[O-])o1)c1ccc(Br)cc1 | inactive | inactive | inactive | inactive |  | inactive | inactive |
